Source: PubChem (Broad Institute)
Not all results are given here.
PGC1a acetyl up = raises PGC1a acetylation signal in U2OS cells; U2OS PGC1a acetylation AlphaScreen, overnight; activation, % at 15.6 µM; AID 651723; 350,000 tested, 0.21% active;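 active = every replicate reaching activation of at least 50%, whatever the mean replicate activation; inconclusive = replicates that disagree or another doubt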;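 also: hits raise the AlphaScreen acetylation signal above neutral controls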
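detection = AlphaScreen lysate read | assay system = U2OS cells expressing flag-PGC1a plus GCN5 | input = 7000 cells/well | dosing = one concentration | times = compound overnight at 37 °C, each detection step 1 h RT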
Hep G6PC suppr = PGC-1a acetylation activators affecting G6PC expression in hepatocytes | primary mouse hepatocytes, G6PC mRNA qPCR, forskolin | G6PC suppression (normalized activity, % of positive control; higher = more suppression), % at 26 µM | shares compounds with PGC1a acetyl up | 240 tested, under 10 active;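 active = dose curves showing G6PC suppression whose half-maximal dose is at most twice the top valid dose; inconclusive = flat curves with moderate negative activity, or unreliable fits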;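 also: G6PC expression relative to GAPDH housekeeping gene as delta delta Ct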
Hep PCK1 suppr = PGC-1a acetylation activator altering hepatocyte PCK1 expression; PCK1 expression decrease, unspecified at 26 µM; primary mouse hepatocytes, PCK1 mRNA qPCR, forskolin-stimulated; 230 tested, under 10 active; AID 743465; shares compounds with PGC1a acetyl up;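 active = compounds lowering PCK1 expression whose fitted half-maximal concentration is at most twice the top tested dose; inconclusive = flat fit with moderate opposite-direction effect, or poor fit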;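 also: higher delta delta Ct means lower PCK1 expression so positive values indicate hits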
Hep PGC-1a down = hepatocyte PGC-1a expression change via PGC-1a acetylation activation; shares compounds with PGC1a acetyl up; primary mouse hepatocytes, PGC-1a mRNA qPCR, forskolin; top dose 26 µM; max activity (PGC-1a expression decrease), %; 240 tested, under 10 active; AID 743467;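 active = compound lowering PGC-1a expression with fitted half-maximal concentration at most twice its top tested dose; inconclusive = flat curve with moderate opposite-direction effect, or poor fit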
Of the large screens only hits and unclear results are named; the others gave an inactive call (follow-up assays come after a bar, where shown).

CCCNC(=O)c1nnsc1S(=O)c1ccc(Cl)cc1 (stereo unspecified)	PGC1a acetyl up 148
C=C1C(=O)O[C@H]2[C@H]1[C@@H](O)CC(=C)[C@@H]1CC(=O)[C@@H](C)[C@H]21	PGC1a acetyl up 72
CC(C)(C)S(=O)N1Cc2cc(C(=O)NCc3ccc(Oc4ccccc4)cc3)nc(-c3cccc(-c4cc5ccccc5o4)c3)c2[C@H]1CCO (stereo partly specified)	PGC1a acetyl up 61.8
O=C(Nc1ccc(OCC(=O)N2CCC(Cc3ccccc3)CC2)cc1)c1ccco1	PGC1a acetyl up 67 | Hep PCK1 suppr inactive | Hep PGC-1a down inactive
O=C(NCc1ccccc1)C1Cc2c(-c3ccc(Cl)cc3)ccnc2O1 (stereo unspecified)	PGC1a acetyl up 69 | Hep G6PC suppr inactive | Hep PCK1 suppr inactive | Hep PGC-1a down inactive
COC(=O)CSc1nc(-c2ccccc2)cc(-c2ccco2)c1C#N	PGC1a acetyl up 67 | Hep G6PC suppr inactive | Hep PCK1 suppr inactive | Hep PGC-1a down inactive
O=C(c1ccc(F)cc1)C(CN1CCOCC1)c1ccccc1 (stereo unspecified)	none
COc1ccc(-c2noc(CCC(=O)N3CCN(c4cccc(C)c4C)CC3)n2)cc1	none
O=C(C[C@H]1C[C@H]2c3cc(NC(=O)C4CCC4)ccc3O[C@H]2[C@H](CO)O1)NCc1ccc(-c2ccccc2)cc1	none
CCNC(=O)C1(C)CCCN1Cc1ccccc1Cl (stereo unspecified)	none | Hep PCK1 suppr inactive | Hep PGC-1a down inactive
CS(=O)c1nc(-c2ccc(Br)cc2)cc(-c2ccccc2)c1C#N (stereo unspecified)	none
CCC(=O)N(CC)c1nc(-c2ccc(OC)cc2)cs1	none | Hep G6PC suppr inactive | Hep PCK1 suppr inactive | Hep PGC-1a down inactive
CCOc1ccc(Nc2ncnc3ccc([N+](=O)[O-])cc23)cc1	none
CCC(=O)Nc1ccnc(-c2cccnc2)n1	none
C[C@@H]1CN([C@@H](C)CO)C(=O)c2c(c3ccccc3n2C)-c2ccccc2CO[C@@H]1CN(C)C(=O)c1cc(Cl)cc(Cl)c1	PGC1a acetyl up 95.6
COc1ccc(C2NC3=C(CCC3)C3(C#N)C(OC)(OC)N=C(N)C23C#N)cc1 (stereo unspecified)	none
C[C@@H]1CN([C@H](C)CO)C(=O)c2c(c3ccccc3n2C)-c2ccccc2CO[C@@H]1CN(C)C(=O)Nc1ccccc1C(F)(F)F	PGC1a acetyl up 96 | Hep G6PC suppr inactive | Hep PCK1 suppr inactive | Hep PGC-1a down inactive
C[C@H]1CCCCO[C@@H](CN(C)C(=O)c2ccccc2)[C@@H](C)CN([C@@H](C)CO)C(=O)c2cc(NC(=O)Nc3ccc(F)cc3)ccc2O1	none
COCCN(C)Cc1nc(C(c2ccccc2)c2ccccc2)no1	none
Nc1ccccc1-c1ccn[nH]1	none
CCOCCn1c(CN(Cc2ccccc2)Cc2ccccc2)nc2c1c(=O)n(C)c(=O)n2C	PGC1a acetyl up 56 | Hep PCK1 suppr inactive | Hep PGC-1a down inactive
CC(/C=N/NC(=O)c1cc(-c2ccc(Cl)cc2)nc2ccccc12)=C\c1ccco1	none
Cn1ncc(Cl)c1C(=O)Nc1sc2c(c1C(N)=O)CCC2	PGC1a acetyl up 59 | Hep G6PC suppr inactive | Hep PCK1 suppr inactive | Hep PGC-1a down inactive
COc1cc(CN2CCN(Cc3ccccc3C(F)(F)F)CC2)cc(OC)c1OC	none
N/C(=N\OC(=O)CCCOc1ccccc1)c1ccc([N+](=O)[O-])cc1	none
NC1=C(Br)C(=O)c2ncccc2C1=O	none
O=C(c1ccc(CN2CCOCC2)cc1)N1CCN(Cc2ccccc2)CC1	none
CCOC(=O)Cn1cc(/C=C(/C#N)C(=O)NC(C)C)c2ccccc21	none
Oc1ccc(/C=N/Nc2nc(-c3ccc(Cl)cc3)cc(C(F)(F)F)n2)cc1	none
Cc1[nH]c(=O)[nH]c(=O)c1S(=O)(=O)Nc1ccc(F)c(Cl)c1	none
CCCCN(C)Cc1c(C)[nH]c2ccccc2c1=O	none
Cc1ccc(S(=O)(=O)C(NC(=O)c2ccccc2)=C(Cl)Cl)cc1	PGC1a acetyl up 60
Cc1cc(C)cc(NC(=O)c2ccc([N+](=O)[O-])o2)c1	PGC1a acetyl up 247
C=CCNc1nnc(SC2CC(=O)N(c3ccc(OC)cc3)C2=O)s1 (stereo unspecified)	PGC1a acetyl up 75
CN1CC=C2C(C#N)=C(N)C(C#N)(C#N)C(CCc3ccccc3)C2C1 (stereo unspecified)	none
CC(C)CC#Cc1cnc2c(c1)C(=O)N([C@@H](C)CO)C[C@@H](C)[C@H](CN(C)C(=O)c1ccccc1)O2	none
CCN(CC)CCNc1nc(-c2ccc(OC)cc2)c(-c2ccc(OC)cc2)s1	none
C=C1C(=O)[C@]23C[C@H]1CCC2[C@@]1(C)C(C[C@@H]3O)[C@](C)(C(=O)OC)CC[C@@H]1O (stereo partly specified)	none
Cc1cc(/C=C2\C(=N)N3N=C(C(C)C)SC3=NC2=O)c(C)n1Cc1ccccc1	none
NC(=O)C1CCN(C2=C(Cl)C(=O)c3ccccc3C2=O)CC1	PGC1a acetyl up 66.1
Cc1noc(C)c1NC(=O)N(C)C[C@@H]1OCCCC[C@@H](C)Oc2ccc(N(C)C)cc2C(=O)N([C@@H](C)CO)C[C@H]1C	none
COc1ccc(Oc2c(Cl)cnn(-c3ccc(F)cc3)c2=O)cc1	PGC1a acetyl up 81
O=C(Nc1ccccc1)C1=C[C@@H](c2ccc(C(F)(F)F)cc2)C[C@@H](OCc2ccc(CO)cc2)O1	PGC1a acetyl up 63 | Hep G6PC suppr inactive | Hep PCK1 suppr inactive | Hep PGC-1a down inactive
Cc1ccc(CN(CC(O)COc2cccc3[nH]cc(C)c23)C(C)(C)C)cc1 (stereo unspecified)	PGC1a acetyl up 90 | Hep G6PC suppr inactive | Hep PCK1 suppr inactive | Hep PGC-1a down inactive
COc1ccc(/C=N/NC(=O)c2ccn[nH]2)cc1CN1CCOCC1	none
Cc1cc(C)cc(C(=O)Nc2ccc3[nH]c(=O)[nH]c3c2)c1	none
CC/C(=C(\c1ccccc1)c1ccc(OCCN(C)C)cc1)c1ccccc1	PGC1a acetyl up 124
O=c1[nH]c(=O)c2[nH]c(=S)[nH]c2[nH]1	none
COc1ccc(CCNC(=O)COc2ccc(S(=O)(=O)N3CCCC3)cc2)cc1	none
COc1ccc(NC(=O)N[C@@H]2CC[C@H](CCn3cc(-c4ccccc4F)nn3)O[C@@H]2CO)cc1	none
O=S1(=O)CCC(N=Cc2ccc(-c3ccc(Cl)cc3)o2)C1 (stereo unspecified)	none
O=C(c1ccc(N2CCCC2=O)cc1)N1CCCCCC1	none
CN1CCN(C2=C(Cl)C(=O)N(CCc3ccccc3)C2=O)CC1	none
CC(C)NC(=O)Nc1ccc2c(c1)C(=O)N([C@@H](C)CO)C[C@H](C)[C@@H](CN(C)C(=O)CCC(F)(F)F)OCCCC[C@@H](C)O2	none
Nc1c(C(=O)Nc2ccccc2)c2nc3ccccc3nc2n1CCCN1CCOCC1	PGC1a acetyl up 57 | Hep G6PC suppr inactive | Hep PCK1 suppr inactive | Hep PGC-1a down inactive
Cc1ccc(-c2[nH]ncc2/C=C(\C#N)C(=O)NC2CCCCC2)cc1	none
OC(CN1c2ccccc2Sc2ccccc21)Cn1nnc2ccccc21 (stereo unspecified)	PGC1a acetyl up 76 | Hep PCK1 suppr inactive | Hep PGC-1a down inactive
C[C@@H]1CN([C@H](C)CO)C(=O)c2cc(/C=C/c3ccccc3)cnc2O[C@@H]1CN(C)Cc1cccnc1	none
CCOC(=O)c1c(NC(=O)/C=C/C(=O)O)sc(C)c1-c1ccc(C(C)(C)C)cc1	none
CCOCCCNC(=O)C1CCN(C(=O)Nc2ccc(C)cc2)CC1	none
COc1ccc(S(=O)(=O)N(C)C[C@@H]2Oc3ccc(NC(=O)CCN4CCOCC4)cc3C(=O)N([C@H](C)CO)C[C@H]2C)cc1	none
CC(=O)Nc1ccc(Oc2sc(C(=O)c3ccccc3)c(N)c2C#N)cc1	none
Cc1nc(Nc2ccc(S(N)(=O)=O)cc2)sc1C(=O)Nc1ccccc1	none
COc1cccc(-n2nnnc2S(C)(=O)=O)c1	PGC1a acetyl up 200.4
